Reference: ChEMBL document CHEMBL4014326, “Discovery of an Orally Bioavailable Benzimidazole Diacylglycerol Acyltransferase 1 (DGAT1) Inhibitor That Suppresses Body Weight Gain in Diet-Induced Obese Dogs and Postprandial Triglycerides in Humans” (J Med Chem, 2017)

What was measured:
[1] = Drug metabolism in dog hepatocytes assessed as [3H]-3-(3,5-dimethyl-4-(6-(5-phenyl-1,3,4-oxadiazol-2-yl)-1H-benzo[d]imidazol-2-yl)phenyl)-2,2-dimethylpropanoic acid formation at 12.5 uM after 18 hrs; type: ADME, cell-based, Canis lupus familiaris, Hepatocyte
Method in brief: (§1)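 [3H]-labelled compound (12.5 µM) was incubated for 18 h with rat, dog, monkey or human hepatocytes, and metabolites were profiled.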

[2] = Efflux ratio of permeability across basolateral to apical side over apical to basolateral side in human Caco2 cells; type: ADME, cell-based; conditions: Caco-2
Method in brief: (§2)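 Caco-2 monolayer permeability was measured in the A-B and B-A directions, and the efflux ratio was taken as B-A/A-B.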

[3] = target: T1, Diacylglycerol O-acyltransferase 1 (Mus musculus, UniProt Q9Z2A7); assay: Inhibition of DGTA1 in mouse C2C12 cells assessed as inhibition of triglyceride formation after 2 hrs by LC/MS/MS analysis; type: cell-based
T1 sequence (Q9Z2A7 whole entry): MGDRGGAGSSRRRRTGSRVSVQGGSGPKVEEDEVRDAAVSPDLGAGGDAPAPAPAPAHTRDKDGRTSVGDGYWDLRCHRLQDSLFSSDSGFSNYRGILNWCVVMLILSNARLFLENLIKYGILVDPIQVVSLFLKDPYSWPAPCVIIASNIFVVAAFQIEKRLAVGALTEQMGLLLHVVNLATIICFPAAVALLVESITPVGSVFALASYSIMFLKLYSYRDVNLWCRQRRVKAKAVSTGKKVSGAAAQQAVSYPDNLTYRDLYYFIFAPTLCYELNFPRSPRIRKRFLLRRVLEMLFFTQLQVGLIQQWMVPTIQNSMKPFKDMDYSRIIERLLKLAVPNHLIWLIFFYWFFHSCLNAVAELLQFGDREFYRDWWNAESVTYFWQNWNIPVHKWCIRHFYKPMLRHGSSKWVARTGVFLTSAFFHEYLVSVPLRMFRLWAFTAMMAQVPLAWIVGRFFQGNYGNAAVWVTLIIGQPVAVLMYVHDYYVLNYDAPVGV
Method in brief: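 C2C12 cells were seeded in DMEM with 5 mM glucose and 10% FBS for 18 h at 37 °C. Medium was then replaced with DMEM, 5 mM glucose and 250 µM oleate-BSA plus inhibitor (0.5% DMSO final) for 2 h at 37 °C. Cells were extracted with butanol containing tripalmitolein internal standard and triglyceride was read by LC-MS/MS. An 11-point, 3-fold dose response was run in quadruplicate.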

[4] = Tmax in Sprague-Dawley rat 3 mg/kg, po by LC/MS/MS analysis; type: ADME, organism-based; conditions: in vivo
Method in brief: (§3)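 Male Sprague-Dawley rats, 200-300 g, dosed iv (n = 2) or po (n = 3) as solutions in NMP/PG or PEG400/ETPGS vehicles. Blood was taken from a jugular vein catheter at 0.083 (iv only), 0.25, 0.5, 1, 2, 4, 6 and 8 h into EDTA tubes, and plasma was analysed by LC-MS/MS. Values are means ± SD.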

Salmonella typhimurium [5] = assay: Genotoxicity in histidine depleted Salmonella typhimurium TA98 assessed as increase in reverting mutations up to 1000 ug in presence of S9 metabolic activation by Ames test; type: toxicity; conditions: salmonella enterica subsp. enterica serovar typhimurium
[6] = Drug metabolism in dog hepatocytes assessed as [3H]-(2S,3S,4S,5R,6S)-3,4,5-trihydroxy-6-(3-(4-(6-(5-(4-methoxyphenyl)-1,3,4-oxadiazol-2-yl)-1H-benzo[d]imidazol-2-yl)-3,5-dimethylphenyl)-2,2-dimethylpropanoyloxy)tetrahydro-2H-pyran-2-carboxylic acid formation at 12.5 uM after 18 hrs; type: ADME, cell-based, Canis lupus familiaris, Hepatocyte; method in brief: as §1
Salmonella typhimurium [7] = assay: Genotoxicity in histidine depleted Salmonella typhimurium TA98 assessed as increase in reverting mutations up to 1000 ug in absence of S9 metabolic activation by Ames test; type: toxicity; conditions: salmonella enterica subsp. enterica serovar typhimurium
[8] = Cmax in Sprague-Dawley rat at 3 mg/kg, po by LC/MS/MS analysis; type: ADME, organism-based; parameters: dose 3 mg/kg, route oral; conditions: in vivo; method in brief: as §3
[9] = AUC (0 to 8 hrs) in Sprague-Dawley rat at 3 mg/kg, po by LC/MS/MS analysis; type: ADME, organism-based; parameters: dose 3 mg/kg, time < 8 hr, route oral; conditions: in vivo; method in brief: as §3
[10] = Clearance in Sprague-Dawley rat at 1 mg/kg, iv by LC/MS/MS analysis; type: ADME, organism-based; conditions: in vivo; method in brief: as §3
[11] = target: T2, Diacylglycerol O-acyltransferase 2 (Homo sapiens, UniProt Q96PD7); assay: Inhibition of DGAT2 (unknown origin)
T2 sequence (Q96PD7 whole entry): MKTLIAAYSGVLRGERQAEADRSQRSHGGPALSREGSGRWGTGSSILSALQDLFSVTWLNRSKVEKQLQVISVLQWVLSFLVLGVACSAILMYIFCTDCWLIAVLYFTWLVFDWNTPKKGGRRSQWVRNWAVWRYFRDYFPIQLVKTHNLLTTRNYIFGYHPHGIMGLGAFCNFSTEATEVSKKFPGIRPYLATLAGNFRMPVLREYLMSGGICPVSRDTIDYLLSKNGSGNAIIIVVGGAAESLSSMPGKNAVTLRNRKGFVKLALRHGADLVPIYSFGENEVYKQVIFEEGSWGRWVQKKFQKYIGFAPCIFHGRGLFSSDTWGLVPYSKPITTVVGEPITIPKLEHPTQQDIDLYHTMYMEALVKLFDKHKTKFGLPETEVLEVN

Homo sapiens [12] = assay: Toxicity in human assessed as nausea at 150 mg, po as single oral dose; type: organism-based; conditions: in vivo
[13] = Drug metabolism in monkey hepatocytes assessed as [3H]-3-(3,5-dimethyl-4-(6-(5-phenyl-1,3,4-oxadiazol-2-yl)-1H-benzo[d]imidazol-2-yl)phenyl)-2,2-dimethylpropanoic acid formation at 12.5 uM after 18 hrs; type: ADME, cell-based, Macaca mulatta, Hepatocyte; conditions: rhesus monkey; method in brief: as §1
[14] = Volume of distribution at steady state in Sprague-Dawley rat at 1 mg/kg, iv by LC/MS/MS analysis; type: ADME, organism-based; conditions: in vivo, read-out: Vdss; method in brief: as §3
[15] = Drug metabolism in human hepatocytes assessed as [3H]-3-(3,5-dimethyl-4-(6-(5-phenyl-1,3,4-oxadiazol-2-yl)-1H-benzo[d]imidazol-2-yl)phenyl)-2,2-dimethylpropanoic acid formation at 12.5 uM after 18 hrs; type: ADME, cell-based, Hepatocyte; method in brief: as §1
Salmonella typhimurium [16] = assay: Genotoxicity in histidine depleted Salmonella typhimurium TA100 assessed as increase in reverting mutations up to 1000 ug in absence of S9 metabolic activation by Ames test; type: toxicity; conditions: salmonella enterica subsp. enterica serovar typhimurium
[17] = Permeability across basolateral to apical side in human Caco2 cells; type: ADME, cell-based; conditions: Caco-2, read-out: permeability; method in brief: as §2
[18] = Drug metabolism in rat hepatocytes assessed as [3H]-3-(3,5-dimethyl-4-(6-(5-phenyl-1,3,4-oxadiazol-2-yl)-1H-benzo[d]imidazol-2-yl)phenyl)-2,2-dimethylpropanoic acid formation at 12.5 uM after 18 hrs; type: ADME, cell-based, Hepatocyte; method in brief: as §1
[19] = Drug metabolism in monkey hepatocytes assessed as [3H]-(2S,3S,4S,5R,6S)-3,4,5-trihydroxy-6-(3-(4-(6-(5-(4-methoxyphenyl)-1,3,4-oxadiazol-2-yl)-1H-benzo[d]imidazol-2-yl)-3,5-dimethylphenyl)-2,2-dimethylpropanoyloxy)tetrahydro-2H-pyran-2-carboxylic acid formation at 12.5 uM after 18 hrs; type: ADME, cell-based, Macaca mulatta, Hepatocyte; conditions: rhesus monkey; method in brief: as §1
Homo sapiens [20] = assay: Toxicity in human assessed as diarrhea at 150 mg, po as single oral dose; type: organism-based; conditions: in vivo
[21] = Drug metabolism in rat hepatocytes assessed as [3H]-(2S,3S,4S,5R,6S)-3,4,5-trihydroxy-6-(3-(4-(6-(5-(4-methoxyphenyl)-1,3,4-oxadiazol-2-yl)-1H-benzo[d]imidazol-2-yl)-3,5-dimethylphenyl)-2,2-dimethylpropanoyloxy)tetrahydro-2H-pyran-2-carboxylic acid formation at 12.5 uM after 18 hrs; type: ADME, cell-based, Hepatocyte; method in brief: as §1

COc1ccc(-c2nnc(-c3ccc4nc(-c5c(C)cc(CC(C)(C)C(=O)O)cc5C)[nH]c4c3)o2)cc1
Drug metabolism [1]: Metabolite_Detected | efflux ratio [2]: 2.4 | IC50 [3]: 151 nM | Tmax [4]: 1.2 h | Activity (Salmonella typhimurium [5]): Non-Toxic | Drug metabolism [6]: Metabolite_Detected | Activity (Salmonella typhimurium [7]): Non-Toxic | Cmax [8]: 3.55 µM | AUC(0-t) at 8 h [9]: 10.4 µM·h | clearance [10]: 9.5 mL/min/kg | IC50 [11]: > 10000 nM | Activity (Homo sapiens [12]): Toxic | Drug metabolism [13]: Metabolite_Detected | Vd [14]: 0.6 L/kg | Drug metabolism [15]: Metabolite_Detected | Activity (Salmonella typhimurium [16]): Non-Toxic | Papp B→A [17]: 10 ×10⁻⁶ cm/s | Drug metabolism [18]: Metabolite_Detected | Drug metabolism [19]: Metabolite_Detected | Activity (Homo sapiens [20]): Toxic | Drug metabolism [21]: Metabolite_Detected
